Assay results from ChEMBL document CHEMBL1135402, “New serotonin 5-HT(2A), 5-HT(2B), and 5-HT(2C) receptor antagonists: synthesis, pharmacology, 3D-QSAR, and molecular modeling of (aminoalkyl)benzo and heterocycloalkanones” (J Med Chem, 2002).

What was measured:
[1] = target: Serotonin receptor 2a and 2c (5HT2A and 5HT2C) (Rattus norvegicus) (UniProt P08909+P14842); experiment: Selectivity ratio towards Ki of 5-hydroxytryptamine 2A receptor to 5-hydroxytryptamine 2C receptor; format: protein assay
Chain of Serotonin receptor 2a and 2c (5HT2A and 5HT2C) (Rattus norvegicus) (P08909 whole entry, looked up): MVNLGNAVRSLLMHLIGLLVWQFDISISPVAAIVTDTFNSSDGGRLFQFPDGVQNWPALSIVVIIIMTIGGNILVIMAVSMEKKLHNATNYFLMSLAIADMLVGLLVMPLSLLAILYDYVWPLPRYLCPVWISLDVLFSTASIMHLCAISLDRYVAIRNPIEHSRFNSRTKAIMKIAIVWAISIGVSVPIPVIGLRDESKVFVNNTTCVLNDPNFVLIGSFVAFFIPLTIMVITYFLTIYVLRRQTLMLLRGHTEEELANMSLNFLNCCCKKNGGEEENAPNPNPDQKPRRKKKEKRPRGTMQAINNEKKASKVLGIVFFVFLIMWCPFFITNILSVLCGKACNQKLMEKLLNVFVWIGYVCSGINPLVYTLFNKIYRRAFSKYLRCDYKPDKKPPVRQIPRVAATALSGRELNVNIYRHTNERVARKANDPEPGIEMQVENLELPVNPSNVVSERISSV
Chain of Serotonin receptor 2a and 2c (5HT2A and 5HT2C) (Rattus norvegicus) (P14842 whole entry, looked up): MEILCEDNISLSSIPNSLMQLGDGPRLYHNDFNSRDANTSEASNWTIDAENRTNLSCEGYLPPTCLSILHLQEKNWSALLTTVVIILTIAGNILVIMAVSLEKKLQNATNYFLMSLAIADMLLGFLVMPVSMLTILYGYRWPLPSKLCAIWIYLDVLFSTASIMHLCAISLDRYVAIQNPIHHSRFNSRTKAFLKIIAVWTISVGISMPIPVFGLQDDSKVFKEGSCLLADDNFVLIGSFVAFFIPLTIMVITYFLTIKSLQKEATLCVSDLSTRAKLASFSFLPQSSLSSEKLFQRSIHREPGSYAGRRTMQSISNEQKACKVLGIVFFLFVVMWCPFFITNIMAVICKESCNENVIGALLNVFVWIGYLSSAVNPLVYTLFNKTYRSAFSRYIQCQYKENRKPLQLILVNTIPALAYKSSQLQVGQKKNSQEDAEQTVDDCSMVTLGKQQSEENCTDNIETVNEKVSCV

[2] = target: T1, 5-hydroxytryptamine receptor 2A (Rattus norvegicus, UniProt P14842); experiment: Negative log concentration of antagonist on 5-hydroxytryptamine 2A receptor in rat thoracic aorta; format: functional, tissue-based; details: read-out: pA2 (converted)
T1 sequence (P14842 whole entry): as the sequence (P14842 whole entry, looked up) above

[3] = target: T2, 5-hydroxytryptamine receptor 2B (Rattus norvegicus, UniProt P30994); experiment: Antagonistic activity on 5-hydroxytryptamine 2B receptor of Rat stomach fundus;ND is not determined; format: functional, tissue-based; details: read-out: pA2 (converted)
T2 sequence (P30994 whole entry): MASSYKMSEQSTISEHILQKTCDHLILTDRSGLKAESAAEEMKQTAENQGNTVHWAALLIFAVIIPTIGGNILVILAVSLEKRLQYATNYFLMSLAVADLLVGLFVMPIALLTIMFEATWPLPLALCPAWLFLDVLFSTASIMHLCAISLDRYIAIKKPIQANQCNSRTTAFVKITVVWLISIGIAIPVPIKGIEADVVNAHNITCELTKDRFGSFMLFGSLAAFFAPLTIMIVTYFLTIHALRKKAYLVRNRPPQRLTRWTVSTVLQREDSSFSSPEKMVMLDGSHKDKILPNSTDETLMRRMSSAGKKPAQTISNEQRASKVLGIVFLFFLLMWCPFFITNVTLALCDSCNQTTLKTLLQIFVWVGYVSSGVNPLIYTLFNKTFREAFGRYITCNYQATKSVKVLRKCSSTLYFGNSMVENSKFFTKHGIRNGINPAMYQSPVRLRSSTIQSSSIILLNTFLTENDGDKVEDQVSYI
Procedure, shortened: (§1)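 Rat stomach fundus strips equilibrated 1 h under 1 g load; isometric contractions to cumulative 5-HT (0.01 nM–10 μM) in organ bath. Control curves, then antagonist preincubated before test curve; pA2 from EC50 shift at one antagonist concentration, […].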

[4] = target: 5-hydroxytryptamine receptor 2A (Homo sapiens, UniProt P28223); experiment: Inhibitory constant for human 5-hydroxytryptamine 2A receptor transfected in to CHO cells; format: cell-based
Chain of 5-hydroxytryptamine receptor 2A (Homo sapiens, UniProt P28223) (P28223 whole entry): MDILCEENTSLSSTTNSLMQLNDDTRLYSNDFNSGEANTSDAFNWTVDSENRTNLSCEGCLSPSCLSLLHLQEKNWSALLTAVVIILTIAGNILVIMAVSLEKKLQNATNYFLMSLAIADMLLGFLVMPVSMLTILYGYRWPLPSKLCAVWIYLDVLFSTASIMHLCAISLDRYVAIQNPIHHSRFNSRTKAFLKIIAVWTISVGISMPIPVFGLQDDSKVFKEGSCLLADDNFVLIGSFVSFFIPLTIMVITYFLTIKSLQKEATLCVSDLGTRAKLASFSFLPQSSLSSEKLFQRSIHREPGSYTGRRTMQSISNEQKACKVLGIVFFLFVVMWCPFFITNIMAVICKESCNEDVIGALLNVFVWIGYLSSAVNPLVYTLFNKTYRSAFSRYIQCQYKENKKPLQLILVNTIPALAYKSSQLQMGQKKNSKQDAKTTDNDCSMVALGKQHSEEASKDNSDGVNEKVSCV
Procedure, shortened: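 CHO cells stably expressing cloned human 5-HT2A, grown 24 h in dialyzed FCS before harvest; membranes in 50 mM Tris-HCl pH 7.5. […] Ki from IC50 by Cheng–Prusoff.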

[5] = target: T1, 5-hydroxytryptamine receptor 2A; experiment: Inhibitory constant on 5-hydroxytryptamine 2A receptor of Rat frontal cortex; format: tissue-based
[6] = target: T3, 5-hydroxytryptamine receptor 2C (Homo sapiens, UniProt P28335); experiment: Inhibitory constant on human 5-hydroxytryptamine 2C receptor transfected in to HeLa cells; format: cell-based
T3 sequence (P28335 whole entry): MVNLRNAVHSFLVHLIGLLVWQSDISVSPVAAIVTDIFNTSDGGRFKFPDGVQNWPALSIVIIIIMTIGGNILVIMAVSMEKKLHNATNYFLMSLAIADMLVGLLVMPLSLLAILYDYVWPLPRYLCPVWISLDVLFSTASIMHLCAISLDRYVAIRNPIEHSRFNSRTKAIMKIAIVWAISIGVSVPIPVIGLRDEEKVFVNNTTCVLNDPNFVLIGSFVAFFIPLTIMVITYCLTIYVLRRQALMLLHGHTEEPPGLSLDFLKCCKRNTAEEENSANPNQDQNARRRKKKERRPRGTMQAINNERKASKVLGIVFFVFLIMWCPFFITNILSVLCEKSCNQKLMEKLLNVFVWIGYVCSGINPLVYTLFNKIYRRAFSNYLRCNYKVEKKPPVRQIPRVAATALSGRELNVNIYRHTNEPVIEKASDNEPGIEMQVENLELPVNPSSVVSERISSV
Procedure, shortened: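 HeLa cells stably expressing cloned human 5-HT2C, grown 24 h in dialyzed FCS; membranes as for human 5-HT2A. [3H]mesulergine (2 nM final) competition, nonspecific with 1 μM mianserine, 1 h at room temperature; GF/B filtration, scintillation counting. Ki via Cheng–Prusoff.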

[7] = target: T1, 5-hydroxytryptamine receptor 2A; experiment: Negative log concentration of antagonistic compound was determined on 5-hydroxytryptamine 2A receptor of Rat thoracic aorta; format: functional, tissue-based; details: read-out: pA2 (converted)
Procedure, shortened: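 Denuded thoracic aorta rings (4 mm) from male Sprague–Dawley rats (250–350 g), 2 g tension in Krebs organ bath; isometric contraction. Sensitized with 10 μM 5-HT, then cumulative 5-HT curves (30 nM–100 μM) alternating with 60 min equilibration; two matching control runs, then antagonist added 20 min before end of equilibration. Single-concentration method: […].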

[8] = target: T2, 5-hydroxytryptamine receptor 2B; experiment: Negative log concentration of antagonistic compound was determined on 5-hydroxytryptamine 2B receptor of Rat stomach fundus; format: functional, tissue-based; details: read-out: pA2 (converted); procedure, shortened: as §1
[9] = target: 5-hydroxytryptamine receptor 2C (Bos taurus); experiment: Inhibitory constant was determined on 5-hydroxytryptamine 2C receptor of Bovine choroid plexus

SMILES | Ratio [1] | Kb [2] [nM] | Ki [5] [nM] | further results
COc1ccccc1N1CCN(CCC2CCc3ccccc3C2=O)CC1 (configuration not stated) | 5.8 | 191 |  | 
O=C(CCCN1CCN(CC2CC(=O)c3ccccc32)CC1)c1ccc(F)cc1 (configuration not stated) |  | 63.1 |  | 
O=C(c1ccc(F)cc1)C1CCN(CCC2CCc3ccsc3C2=O)CC1 (configuration not stated) | 31 |  |  | Kb [3]: 331 nM
O=C(CCCN1CCN(CC2CC(=O)c3ccccc3C2)CC1)c1ccc(F)cc1 (configuration not stated) | 1780 | 53.7 |  | Ki [4]: 115 nM
O=C1CC(CN2CCC(c3noc4cc(F)ccc34)CC2)Cc2sccc21 (stereo in doubt; (-)18h) |  |  | 11.7 | 
O=C1c2sccc2CCC1CCN1CCC(c2noc3cc(F)ccc23)CC1 (configuration not stated) | 10 |  |  | 
O=C(c1ccc(F)cc1)C1CCN(CCC2CCc3occc3C2=O)CC1 (configuration not stated) | 18 | 26.3 | 19.5 | 
O=C1c2ccoc2CCC1CCN1CCN(c2ccccn2)CC1 (configuration not stated) | 89 | 676 | 355 | 
O=C1CC(CN2CCC(c3noc4cc(F)ccc34)CC2)Cc2sccc21 (single isomer, unassigned; (+)) |  |  | 11.5 | 
O=C1c2ccoc2CCC1CCN1CCC(c2noc3cc(F)ccc23)CC1 (configuration not stated) | 65 | 0.562 | 1.07 | Ki [4]: 0.724 nM; Ki [6]: 34.7 nM
O=C1c2ccsc2CCC1CCN1CCN(c2ccccn2)CC1 (configuration not stated) | 9.8 | 490 | 174 | 
O=C1CC(CN2CCC(c3noc4cc(F)ccc34)CC2)Cc2[nH]c3ccccc3c21 (configuration not stated) | 36 |  |  | Ki [4]: 1.17 nM; Ki [6]: 27.5 nM
O=C(CCCN1CCN(CCC2CCc3ccccc3C2=O)CC1)c1ccc(F)cc1 (configuration not stated) | 46 | 44.7 |  | 
O=C1CC(CN2CCC(C(=O)c3ccc(F)cc3)CC2)Cc2occc21 (configuration not stated) | 616 | 52.5 |  | 
CCc1c(C)[nH]c2c1C(=O)CC(CN1CCN(c3ccccc3OC)CC1)C2 (configuration not stated) | 13 |  |  | 
CCc1c(C)[nH]c2c1C(=O)CC(CN1CCC(C(=O)c3ccc(F)cc3)CC1)C2 (configuration not stated) | 4.1 |  | 8.71 | 
O=C(CCCN1CCN(CCC2CCc3sccc3C2=O)CC1)c1ccc(F)cc1 (configuration not stated) |  | 148 |  | 
O=C(CCCCN1CCN(CC2CC(=O)c3ccoc3C2)CC1)c1ccc(F)cc1 (configuration not stated) | 25 |  |  | 
COc1ccccc1N1CCN(CCC2Cc3ccccc3C2=O)CC1 (configuration not stated) | 1.5 | 158 | 195 | 
O=C1CC(CN2CCC(C(=O)c3ccc(F)cc3)CC2)Cc2[nH]c3ccccc3c21 (configuration not stated) | 65 |  |  | 
COc1ccccc1N1CCN(CCC2CCc3sccc3C2=O)CC1 (configuration not stated) |  | 112 |  | 
O=C(c1ccc(F)cc1)C1CCN(CCC2CCc3sccc3C2=O)CC1 (configuration not stated) |  | 0.955 |  | 
O=C1c2ccsc2CCC1CCN1CCC(c2noc3cc(F)ccc23)CC1 (configuration not stated) |  | 0.135 |  | 
O=C(CCCN1CCN(CCC2Cc3sccc3C2=O)CC1)c1ccc(F)cc1 (configuration not stated) |  | 23.4 |  | 
COc1ccccc1N1CCN(CC2CC(=O)c3c([nH]c4ccccc34)C2)CC1 (configuration not stated) | 1.9 |  |  | 
O=C1CC(CN2CCN(c3ccccc3)CC2)Cc2occc21 (configuration not stated) | 1440 |  |  | 

SMILES | Ratio [1] | Kb [2] [nM] | Ki [5] [nM] | further results
O=C(CCCN1CCN(CCC2Cc3ccccc3C2=O)CC1)c1ccc(F)cc1 (configuration not stated) | 50 | 50.1 |  | Ki [4]: 67.6 nM; Ki [6]: > 10000 nM
O=C1CC(CN2CCC(c3noc4cc(F)ccc34)CC2)Cc2ccccc21 (configuration not stated) |  |  | 2.69 | 
CCc1c(C)[nH]c2c1C(=O)C(CCN1CCN(c3ccccc3OC)CC1)CC2 (configuration not stated) | 2.5 |  |  | Kb [7]: 31.6 nM
CCc1c(C)[nH]c2c1C(=O)CC(CN1CCN(CCCC(=O)c3ccc(F)cc3)CC1)C2 (configuration not stated) | 0.26 |  | 912 | 
O=C1CC(CN2CCN(c3ccccn3)CC2)c2ccccc21 (configuration not stated) | 0.027 |  | > 10000 | 
CCc1c(C)[nH]c2c1C(=O)CC(CN1CCC(c3noc4cc(F)ccc34)CC1)C2 (configuration not stated) | 89 |  | 4.27 | 
O=C(CCCN1CCN(CC2CC(=O)c3ccoc3C2)CC1)c1ccc(F)cc1 (configuration not stated) | 33 |  |  | 
COc1ccccc1N1CCN(CC2CC(=O)c3ccsc3C2)CC1 (configuration not stated) |  | 1260 |  | 
O=C1CC(CN2CCC(c3noc4cc(F)ccc34)CC2)Cc2sccc21 (racemic) [listing 1 of 2 here] | 44 |  |  | 
O=C1CC(CN2CCN(c3ncccn3)CC2)Cc2occc21 (configuration not stated) | 1 |  | > 10000 | Kb [8]: 977 nM
O=C(c1ccc(F)cc1)C1CCN(CCC2Cc3ccccc3C2=O)CC1 (configuration not stated) |  | 7.59 |  | 
O=C1CC(CN2CCC(C(=O)c3ccc(F)cc3)CC2)Cc2sccc21 (configuration not stated) |  | 15.1 |  | 
O=C(CCCN1CCN(CCC2Cc3cc(F)ccc3C2=O)CC1)c1ccc(F)cc1 (configuration not stated) | 36 |  | 53.7 | 
O=C1CC(CN2CCC(C(=O)c3ccc(F)cc3)CC2)Cc2ccccc21 (configuration not stated) |  | 13.8 |  | 
O=C(c1ccc(F)cc1)C1CCN(CCC2Cc3cc(F)ccc3C2=O)CC1 (configuration not stated) | 219 | 7.59 |  | 
O=C(CCCN1CCN(CC2CC(=O)c3ccsc3C2)CC1)c1ccc(F)cc1 (configuration not stated) |  | 16.2 |  | 
O=C1CC(CN2CCC(C(=O)c3ccc(F)cc3)CC2)c2ccccc21 (configuration not stated) |  | 7.41 |  | 
COc1ccccc1N1CCN(CC2CC(=O)c3ccccc3C2)CC1 (configuration not stated) | 5.5 | 331 |  | 
COc1ccccc1N1CCN(CC2CC(=O)c3ccccc32)CC1 (configuration not stated) |  | 617 |  | 
O=C(c1ccc(F)cc1)C1CCN(CCC2Cc3sccc3C2=O)CC1 (configuration not stated) |  | 1.2 |  | 
COc1ccccc1N1CCN(CCC2CCc3occc3C2=O)CC1 (configuration not stated) | 3 | 501 | 191 | 
O=C1CC(CN2CCC(c3noc4cc(F)ccc34)CC2)Cc2occc21 (configuration not stated) | 2950 | 11.2 |  | Ki [6]: 3980 nM
O=C(c1ccc(F)cc1)C1CCN(CCC2CCc3ccccc3C2=O)CC1 (configuration not stated) | 29 | 33.9 |  | 
COc1ccccc1N1CCN(CC2CC(=O)c3ccoc3C2)CC1 (configuration not stated) | 1 |  | > 10000 | 
O=C1CC(CN2CCC(c3noc4cc(F)ccc34)CC2)Cc2sccc21 (racemic) [listing 2 of 2 here] |  | 0.741 |  | Log Ki [9]: -6.69
O=C(c1ccc(F)cc1)C1CCN(CCC2CCCc3ccccc3C2=O)CC1 (configuration not stated) |  | 178 |  | 
